According to ChEMBL document CHEMBL4411315, “Discovery of Novel Dual Histone Deacetylase and Mammalian Target of Rapamycin Target Inhibitors as a Promising Strategy for Cancer Therapy” (J Med Chem, 2019):
pIC50: −log10 of the molar value. Calls of active or inactive are those of the source. No cut-off for these calls is given here.

How the values were obtained:
MV4-11 [1] = assay: Cell cycle arrest in human MV4-11 cells assessed as accumulation at S phase at 1.25 nM after 24 hrs by propidium iodide/RNase staining-based FACS analysis (reference value: 36.42%); assay type: functional
MM1.S [2] = assay: Cell cycle arrest in human MM1S cells assessed as accumulation at G2/M phase at 1.25 nM after 24 hrs by propidium iodide/RNase staining-based FACS analysis (reference value: 26.29%); assay type: functional
MM1.S [3] = assay: Cell cycle arrest in human MM1S cells assessed as accumulation at G0/G1 phase at 2.5 nM after 24 hrs by propidium iodide/RNase staining-based FACS analysis (reference value: 49.22%); assay type: functional
MM1.S [4] = assay: Cell cycle arrest in human MM1S cells assessed as accumulation at G0/G1 phase at 10 nM after 24 hrs by propidium iodide/RNase staining-based FACS analysis (reference value: 49.22%); assay type: functional
MV4-11 [5] = assay: Induction of apoptosis in human MV4-11 cells assessed as necrotic cells at 160 nM after 48 hrs by Annexin V-FITC/propidium iodide staining-based flow cytometric analysis (reference value: 0.17%); assay type: functional
[6] = Toxicity against NOD/SCID mouse xenografted with human MV4-11 cells assessed as mouse survival at 10 mg/kg, iv administered every 2 days for 6 days; assay type: organism-based; conditions: in vivo
Procedure, shortened: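 MV4-11 cells (10^7 in 100 μL serum-free IMDM) were injected s.c. into the right flank of female NOD/SCID mice aged 5-6 weeks. Groups of 6 were randomised at 100-200 mm3. Dosing was i.v. every 2 days in physiological saline containing 2.5% DMSO and 10% cyclodextrin, pH 9. Tumours were measured by caliper every 2 days. Survivors were counted.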

MV4-11 [7] = assay: Induction of apoptosis in human MV4-11 cells assessed as necrotic cells at 20 nM after 48 hrs by Annexin V-FITC/propidium iodide staining-based flow cytometric analysis (reference value: 0.17%); assay type: functional
[8] = target: T1, Serine/threonine-protein kinase mTOR (Homo sapiens, UniProt P42345); assay: Inhibition of human recombinant mTOR expressed in mammalian expression system assessed as residual activity at 1 uM
Procedure, shortened: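 Radiometric kinase panel (99 kinases) run at 1 μM inhibitor in duplicate with [γ-33P]ATP, kinase-specific buffer and substrate at room temperature. The reaction was started with Mg/ATP and stopped with 0.5% phosphoric acid, then spotted on P30 filtermat, washed and scintillation counted. Results are expressed as % remaining activity versus DMSO control.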

OCI-AML2 = assay: Antiproliferative activity against human OCI-AML2 cells after 72 hrs by MTT assay; assay type: functional, cell-based; conditions: OCI-AML2, 72 h
MV4-11 [9] = assay: Cell cycle arrest in human MV4-11 cells assessed as accumulation at S phase at 10 nM after 24 hrs by propidium iodide/RNase staining-based FACS analysis (reference value: 36.42%); assay type: functional
MV4-11 [10] = assay: Induction of apoptosis in human MV4-11 cells assessed as late apoptotic cells at 160 nM after 48 hrs by Annexin V-FITC/propidium iodide staining-based flow cytometric analysis (reference value: 5.03%); assay type: functional
[11] = Toxicity against NOD/SCID mouse xenografted with human MM1S cells assessed as mouse survival at 10 mg/kg, iv administered every 2 days for 5 days; assay type: organism-based; conditions: in vivo
Procedure, shortened: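 Female NOD/SCID mice, 5-6 weeks old, received 10^7 MM1S cells in 100 μL serum-free RPMI 1640 s.c. into the right flank. At 100-200 mm3 tumours they were randomised, 6 mice per group. Tumours were measured by caliper every 2 days. At the end, tumours were excised and weighed. Survivors are reported per group.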

[12] = target: T1, Serine/threonine-protein kinase mTOR; assay: Inhibition of mTOR in human MV4-11 cells assessed as decrease in ERK phosphorylation after 24 hrs by Western blot analysis; assay type: cell-based
Procedure, shortened: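 Treatment of MV4-11 cells lasted 24 h at 0.01, 0.1, 1 and 10 μM. Lysis in RIPA buffer and BCA quantitation, then 30 μg protein by SDS-PAGE, PVDF transfer, 5% milk block, primary antibody overnight at 4 °C, HRP secondary 1 h and ECL detection. p-p70S6K (T389), p-4EBP1 (S65), p-Akt (S473) and p-ERK were probed.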

MV4-11 [13] = assay: Induction of apoptosis in human MV4-11 cells assessed as late apoptotic cells at 320 nM after 48 hrs by Annexin V-FITC/propidium iodide staining-based flow cytometric analysis (reference value: 5.03%); assay type: functional
MV4-11 [14] = assay: Cell cycle arrest in human MV4-11 cells assessed as accumulation at G2/M phase at 2.5 nM after 24 hrs by propidium iodide/RNase staining-based FACS analysis (reference value: 18.79%); assay type: functional
MM1.S [15] = assay: Induction of apoptosis in human MM1S cells assessed as late apoptotic cells at 40 nM after 48 hrs by Annexin V-FITC/propidium iodide staining-based flow cytometric analysis (reference value: 0.42%); assay type: functional
MV4-11 [16] = assay: Cell cycle arrest in human MV4-11 cells assessed as accumulation at G0/G1 phase at 2.5 nM after 24 hrs by propidium iodide/RNase staining-based FACS analysis (reference value: 44.79%); assay type: functional
MM1.S [17] = assay: Antiproliferative activity against human MM1S cells after 72 hrs by MTT assay; assay type: functional, cell-based
MM1.S [18] = assay: Induction of apoptosis in human MM1S cells assessed as early apoptotic cells at 20 nM after 48 hrs by Annexin V-FITC/propidium iodide staining-based flow cytometric analysis (reference value: 0.38%); assay type: functional
MM1.S [19] = assay: Induction of apoptosis in human MM1S cells assessed as viable cells at 80 nM after 48 hrs by Annexin V-FITC/propidium iodide staining-based flow cytometric analysis (reference value: 98.9%); assay type: functional; conditions: read-out: Activity
MV4-11 [20] = assay: Induction of apoptosis in human MV4-11 cells assessed as necrotic cells at 10 nM after 48 hrs by Annexin V-FITC/propidium iodide staining-based flow cytometric analysis (reference value: 0.17%); assay type: functional
MM1.S [21] = assay: Antitumor activity against human MM1S cells xenografted in NOD/SCID mouse assessed as tumor growth inhibition at 20 mg/kg, iv administered every 2 days for 5 days and measured every 2 days post last dose by caliper method relative to control; assay type: functional; conditions: read-out: TGI
Procedure, shortened: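 MM1S xenografts were made with 10^7 cells in 100 μL serum-free RPMI 1640, injected s.c. into the right flank of female NOD/SCID mice aged 5-6 weeks. Mice were randomized at 100-200 mm3, 6 per group. Dosing was i.v. every 2 days in saline with 2.5% DMSO and 10% cyclodextrin at pH 9. Tumours were measured by caliper every 2 days (volume = length × width² × 0.5) and weighed at the end.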

MV4-11 [22] = assay: Cell cycle arrest in human MV4-11 cells assessed as accumulation at G2/M phase at 5 nM after 24 hrs by propidium iodide/RNase staining-based FACS analysis (reference value: 18.79%); assay type: functional
Histone deacetylase 3 = Histone deacetylase 3 (Homo sapiens, UniProt O15379); assay: Inhibition of recombinant full length HDAC3 (unknown origin) using Ac-peptide-AMC as substrate preincubated for 15 mins followed by substrate addition and measured after 1 hr by fluorescence assay
MM1.S [23] = assay: Induction of apoptosis in human MM1S cells assessed as necrotic cells at 320 nM after 48 hrs by Annexin V-FITC/propidium iodide staining-based flow cytometric analysis (reference value: 0.32%); assay type: functional

Chain of Histone deacetylase 3 (O15379 whole entry): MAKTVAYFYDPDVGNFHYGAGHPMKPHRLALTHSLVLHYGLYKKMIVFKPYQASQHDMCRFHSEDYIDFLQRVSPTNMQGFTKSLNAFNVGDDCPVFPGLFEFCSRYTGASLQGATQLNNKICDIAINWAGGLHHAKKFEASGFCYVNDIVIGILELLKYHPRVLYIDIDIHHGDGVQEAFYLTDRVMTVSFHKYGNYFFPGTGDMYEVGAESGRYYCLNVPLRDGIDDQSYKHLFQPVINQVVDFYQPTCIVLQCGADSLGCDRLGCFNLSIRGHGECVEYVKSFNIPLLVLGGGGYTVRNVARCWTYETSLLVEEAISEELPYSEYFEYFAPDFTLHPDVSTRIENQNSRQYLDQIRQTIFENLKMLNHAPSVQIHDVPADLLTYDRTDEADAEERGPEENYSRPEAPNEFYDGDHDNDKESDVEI

## C[C@@H]1CN(C(=O)Nc2ccc(-c3nc(N4CCOCC4)c4cnn(CCCCCCC(=O)NO)c4n3)cc2)CCO1
MV4-11 [1]
  Activity: 34.16%
MM1.S [2]
  Activity: 24.1%
MM1.S [3]
  Activity: 52.62%
MM1.S [4]
  Activity: 66.96%
MV4-11 [5]
  Activity: 1.13%
[6]
  Activity: Non-Toxic
MV4-11 [7]
  Activity: 2.84%
[8]
  inhibition: Active
OCI-AML2
  pIC50: 8.05
MV4-11 [9]
  Activity: 23.42%
MV4-11 [10]
  Activity: 61.9%
[11]
  Activity: Non-Toxic
[12]
  inhibition: Dose-dependent effect
MV4-11 [13]
  Activity: 68.3%
MV4-11 [14]
  Activity: 18.2%
MM1.S [15]
  Activity: 23%
MV4-11 [16]
  Activity: 48.03%
MM1.S [17]
  pIC50: 8.14
MM1.S [18]
  Activity: 1.61%
MM1.S [19]
  viability at 0.08 µM: 49.7%
MV4-11 [20]
  Activity: 0.14%
MM1.S [21]
  inhibition in vivo at 20 mg/kg: 72.5%
MV4-11 [22]
  Activity: 13.99%
Histone deacetylase 3
  pIC50: 8.83
MM1.S [23]
  Activity: 2.2%
